In ChEMBL document CHEMBL1142890, “Structure-antibacterial activity of arylcarbonyl- and arylsulfonyl-piperazine 5-triazolylmethyl oxazolidinones” (2007):
In brackets after ≈: the same amount, converted by molar mass.

Experiments:
Escherichia coli = assay: Antimicrobial activity against Escherichia coli ATCC 25922; type: functional
Staphylococcus aureus [1] = assay: Antimicrobial activity against Staphylococcus aureus ATCC 25923 by agar dilution method
Streptococcus pneumoniae = assay: Antimicrobial activity against Streptococcus pneumoniae by agar dilution method; type: functional
Procedure, shortened: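 Agar dilution per CLSI on Mueller–Hinton agar holding drug dilutions from 0.12 to 8 µg/ml. Staphylococci and enterococci tested on plain MH agar, S. pneumoniae on MH agar with 5% sheep blood. Test compounds dissolved in 20% water in DMSO. Inoculum 10⁷ CFU/ml, incubated 35 °C for 18 h. MIC was the lowest concentration giving complete growth inhibition.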

Haemophilus influenzae = assay: Antimicrobial activity against Haemophilus influenzae; type: functional
Staphylococcus aureus [2] = assay: Antimicrobial activity against Staphylococcus aureus ATCC 25922 in presence of 50% human plasma […]; type: functional; conditions: ATCC 25923, Plasma, in the assay text read “ATCC 25923” for “ATCC 25922”
Procedure, shortened: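 S. aureus ATCC 25923 tested in Mueller–Hinton broth supplemented with 50% human plasma. Test compounds dissolved in 20% water in DMSO. Inoculum 10⁷ CFU/ml, incubated 35 °C for 18 h. MIC was the lowest concentration completely inhibiting growth.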

Staphylococcus aureus [3] = assay: Antimicrobial activity against methicillin-susceptible Staphylococcus aureus by agar dilution method; type: functional
Procedure, shortened: (§1)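 Agar dilution per CLSI on Mueller-Hinton agar, test agents at 0.12 to 8 µg/ml; test compounds dissolved in 20% water in DMSO, linezolid in 40% water in ethanol, vancomycin in water. Clinical isolates inoculated at final 10^7 CFU/ml, incubated 35 °C for 18 h. MIC = lowest concentration completely inhibiting growth; reported as range across isolates.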

Enterococcus [4] = assay: Antimicrobial activity against vancomycin-resistant Enterococcus by agar dilution method; type: functional; procedure, shortened: as §1
Enterococcus [5] = assay: Antimicrobial activity against vancomycin-sensitive Enterococcus by agar dilution method; type: functional; procedure, shortened: as §1
Staphylococcus [6] = assay: Antimicrobial activity against methicillin-resistant coagulase-negative Staphylococcus by agar dilution method; type: functional; procedure, shortened: as §1
Moraxella catarrhalis = assay: Antimicrobial activity against Moraxella catarrhalis; type: functional
Staphylococcus [7] = assay: Antimicrobial activity against methicillin-susceptible coagulase-negative staphylococcus by agar dilution method; type: functional; procedure, shortened: as §1
Staphylococcus aureus [8] = assay: Antimicrobial activity against methicillin-resistant Staphylococcus aureus by agar dilution method; type: functional; procedure, shortened: as §1

SMILES	MIC (Escherichia coli) [µg/mL]	MIC (Staphylococcus aureus [1]) [µg/mL]	MIC (Streptococcus pneumoniae) [µg/mL]	MIC (Haemophilus influenzae) [µg/mL]	MIC (Staphylococcus aureus [2]) [µg/mL]	MIC (Staphylococcus aureus [3]) [µg/mL]	MIC (Enterococcus [4]) [µg/mL]	MIC (Enterococcus [5]) [µg/mL]	MIC (Staphylococcus [6]) [µg/mL]	MIC (Moraxella catarrhalis) [µg/mL]	MIC (Staphylococcus [7]) [µg/mL]	MIC (Staphylococcus aureus [8]) [µg/mL]
O=C(c1cccnc1)N1CCN(c2ccc(N3C[C@H](Cn4ccnn4)OC3=O)cc2F)CC1	≥ 8	1 (≈ 2.22 µM)	0.5 (≈ 1.11 µM)	≥ 8	4	0.5 (≈ 1.11 µM)	0.5 (≈ 1.11 µM)	1 (≈ 2.22 µM)	0.5 (≈ 1.11 µM)	≥ 8	0.5 (≈ 1.11 µM)	0.5 (≈ 1.11 µM)
O=C(c1ccncc1)N1CCN(c2ccc(N3C[C@H](Cn4ccnn4)OC3=O)cc2F)CC1	≥ 8	1 (≈ 2.22 µM)	1 (≈ 2.22 µM)	≥ 8	8	0.5 (≈ 1.11 µM)	0.5 (≈ 1.11 µM)	1 (≈ 2.22 µM)	0.5 (≈ 1.11 µM)	≥ 8	0.25 (≈ 0.554 µM)	0.5 (≈ 1.11 µM)
O=C(c1cccnc1Cl)N1CCN(c2ccc(N3C[C@H](Cn4ccnn4)OC3=O)cc2F)CC1	≥ 8	2 (≈ 4.12 µM)	1 (≈ 2.06 µM)	≥ 8	4	0.5 (≈ 1.03 µM)	1 (≈ 2.06 µM)	1 (≈ 2.06 µM)	0.5 (≈ 1.03 µM)	≥ 8	0.5 (≈ 1.03 µM)	0.5 (≈ 1.03 µM)
O=C(c1cccs1)N1CCN(c2ccc(N3C[C@H](Cn4ccnn4)OC3=O)cc2F)CC1	≥ 8	0.5 (≈ 1.1 µM)	0.25 (≈ 0.548 µM)	≥ 8	4	0.5 (≈ 1.1 µM)	0.5 (≈ 1.1 µM)	0.5 (≈ 1.1 µM)	0.25 (≈ 0.548 µM)	≥ 8	0.25 (≈ 0.548 µM)	0.5 (≈ 1.1 µM)
O=C(C(=O)N1CCN(c2ccc(N3C[C@H](Cn4ccnn4)OC3=O)cc2F)CC1)c1cccs1	≥ 8	0.5 (≈ 1.03 µM)	0.25 (≈ 0.516 µM)	≥ 8	2	0.25 (≈ 0.516 µM)	0.25 (≈ 0.516 µM)	0.5 (≈ 1.03 µM)	0.25 (≈ 0.516 µM)	≥ 8	0.25 (≈ 0.516 µM)	0.25 (≈ 0.516 µM)
O=C1O[C@@H](Cn2ccnn2)CN1c1ccc(N2CCOCC2)c(F)c1	≥ 8	1 (≈ 2.88 µM)	0.5 (≈ 1.44 µM)	≥ 8	1	0.5 (≈ 1.44 µM)	1 (≈ 2.88 µM)	0.5 (≈ 1.44 µM)	0.5 (≈ 1.44 µM)	≥ 8	0.5 (≈ 1.44 µM)	0.5 (≈ 1.44 µM)
Cc1cccc(S(=O)(=O)N2CCN(c3ccc(N4C[C@H](Cn5ccnn5)OC4=O)cc3F)CC2)c1	≥ 8	> 8	2 (≈ 4 µM)	≥ 8	> 8	4 (≈ 7.99 µM)		> 8	2 (≈ 4 µM)	≥ 8	2 (≈ 4 µM)	2 (≈ 4 µM)
Cc1ccc(S(=O)(=O)N2CCN(c3ccc(N4C[C@H](Cn5ccnn5)OC4=O)cc3F)CC2)cc1	≥ 8	> 8	2 (≈ 4 µM)	≥ 8	> 8	> 8		> 8		≥ 8	> 8	
O=C(c1ccccc1)N1CCN(c2ccc(N3C[C@H](Cn4ccnn4)OC3=O)cc2F)CC1	≥ 8	1 (≈ 2.22 µM)	1 (≈ 2.22 µM)	≥ 8	1	0.25 (≈ 0.555 µM)	0.25 (≈ 0.555 µM)	0.25 (≈ 0.555 µM)	0.25 (≈ 0.555 µM)	≥ 8	0.25 (≈ 0.555 µM)	0.25 (≈ 0.555 µM)
COc1cccc(C(=O)N2CCN(c3ccc(N4C[C@H](Cn5ccnn5)OC4=O)cc3F)CC2)c1	≥ 8	2 (≈ 4.16 µM)	0.25 (≈ 0.52 µM)	≥ 8	4	0.25 (≈ 0.52 µM)	0.5 (≈ 1.04 µM)	0.5 (≈ 1.04 µM)	0.25 (≈ 0.52 µM)	≥ 8	0.25 (≈ 0.52 µM)	0.25 (≈ 0.52 µM)
COc1ccc(C(=O)N2CCN(c3ccc(N4C[C@H](Cn5ccnn5)OC4=O)cc3F)CC2)cc1	≥ 8	2 (≈ 4.16 µM)	0.5 (≈ 1.04 µM)	≥ 8	8	1 (≈ 2.08 µM)	1 (≈ 2.08 µM)	1 (≈ 2.08 µM)	1 (≈ 2.08 µM)	≥ 8	0.5 (≈ 1.04 µM)	0.5 (≈ 1.04 µM)
O=C(/C=C/c1ccccc1)N1CCN(c2ccc(N3C[C@H](Cn4ccnn4)OC3=O)cc2F)CC1	≥ 8	0.5 (≈ 1.05 µM)	1 (≈ 2.1 µM)	≥ 8	> 8	0.25 (≈ 0.525 µM)	0.25 (≈ 0.525 µM)	0.5 (≈ 1.05 µM)	0.25 (≈ 0.525 µM)	≥ 8	0.25 (≈ 0.525 µM)	0.25 (≈ 0.525 µM)
O=C(/C=C/c1ccccc1Cl)N1CCN(c2ccc(N3C[C@H](Cn4ccnn4)OC3=O)cc2F)CC1	≥ 8	0.5 (≈ 0.979 µM)	4 (≈ 7.83 µM)	≥ 8	> 8	0.25 (≈ 0.489 µM)	0.25 (≈ 0.489 µM)	0.5 (≈ 0.979 µM)	0.25 (≈ 0.489 µM)	≥ 8	0.25 (≈ 0.489 µM)	0.25 (≈ 0.489 µM)
O=C(c1ccco1)N1CCN(c2ccc(N3C[C@H](Cn4ccnn4)OC3=O)cc2F)CC1	≥ 8	1 (≈ 2.27 µM)	0.25 (≈ 0.568 µM)	≥ 8	4	0.5 (≈ 1.14 µM)	0.5 (≈ 1.14 µM)	0.5 (≈ 1.14 µM)	0.25 (≈ 0.568 µM)	≥ 8	0.25 (≈ 0.568 µM)	0.5 (≈ 1.14 µM)
CC(=O)NC[C@H]1CN(c2ccc(N3CCOCC3)c(F)c2)C(=O)O1 [LINEZOLID]	≥ 8			≥ 8		1 (≈ 2.96 µM)	2 (≈ 5.93 µM)	0.5 (≈ 1.48 µM)	1 (≈ 2.96 µM)	≥ 8	0.25 (≈ 0.741 µM)	0.5 (≈ 1.48 µM)
CN[C@H](CC(C)C)C(=O)N[C@H]1C(=O)N[C@@H](CC(N)=O)C(=O)N[C@H]2C(=O)N[C@H]3C(=O)N[C@H](C(=O)N[C@H](C(=O)O)c4cc(O)cc(O)c4-c4cc3ccc4O)[C@H](O)c3ccc(c(Cl)c3)Oc3cc2cc(c3O[C@@H]2O[C@H](CO)[C@@H](O)[C@H](O)[C@H]2O[C@H]2C[C@](C)(N)[C@H](O)[C@H](C)O2)Oc2ccc(cc2Cl)[C@H]1O [VANCOMYCIN]	≥ 8		0.5 (≈ 0.345 µM)	≥ 8			> 64	0.25 (≈ 0.173 µM)	1 (≈ 0.69 µM)	≥ 8	1 (≈ 0.69 µM)	
